Measurements reported in ChEMBL document CHEMBL4316593 (Eur J Med Chem, 2019).
Activity calls are given as the source filed them. No cut-off for these calls is given here.

Assays:
U-87 MG [1] = experiment: Cytotoxicity against human U87 cells assessed as reduction in cell proliferation at 100 uM measured after 48 hrs by trypan blue dye-based cell counting analysis; type: functional; settings: U-87MG ATCC
Summary of the method: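 Trypan blue viability assay. U87 (MEM, 10% FBS) or LN229 (DMEM, 5% FBS) cells were treated for 48hrs. Screening used 100 μM; the dose-response used 100, 75, 50, 25 and 10 μM. Cells were pelleted at 1200 rpm and live/dead cells counted by automated counter. Mortality % was taken relative to the DMSO control, and IC₅₀ derived from the dose-response curve. Cisplatin served as positive control.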

U-87 MG [2] = experiment: Cytotoxicity against human U87 cells assessed as reduction in cell proliferation up to 200 uM by trypan blue dye-based cell counting analysis; type: functional; settings: U-87MG ATCC, TDE = time-dependent effect
Summary of the method: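 U87 cells grown 24hrs, then treated for 5hrs with 0-200 μM. Viability by trypan blue exclusion; mean ± S.E.M, n = 4 per group, one-way ANOVA.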

U-87 MG [3] = experiment: Cell cycle arrest in human U87 cells assessed as change in CDKN1A gene expression at cytotoxic IC50 measured after 48 hrs […] relative to control; type: functional, U-87MG ATCC
Summary of the method: (§1)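 U87 expression profiling. Cells incubated 48hrs at 37°C, 5% CO₂ with the IC₅₀ concentration, alongside a cisplatin and an untreated control, in triplicate. RNA was isolated by one common protocol and profiled. DEGs were called with DESeq2 (q < 0.05, fold change > 1.5) and expressed as fold change versus untreated.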

U-87 MG [4] = experiment: Induction of DNA damage in human U87 cells assessed as change in PCNA gene expression at cytotoxic IC50 measured after 48 hrs […] relative to control; type: functional, U-87MG ATCC; summary of the method: as §1
U-87 MG [5] = experiment: Induction of DNA damage in human U87 cells assessed as change in SFN gene expression at cytotoxic IC50 measured after 48 hrs […] relative to control; type: functional, U-87MG ATCC
Summary of the method: (§2)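 U87 cells grown in MEM with 10% FBS at 37°C, 5% CO2. Cells exposed to IC50 of test compound for 48 hrs, alongside untreated and cisplatin controls, each condition in triplicate. RNA isolated and profiled; differential expression called with DESeq2 (q-value < 0.05, fold change > 1.5), fold change versus untreated.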

U-87 MG [6] = experiment: Induction of apoptosis in human U87 cells assessed as change in BAX gene expression at cytotoxic IC50 measured after 48 hrs […] relative to control; type: functional, U-87MG ATCC; summary of the method: as §2
U-87 MG [7] = experiment: Induction of apoptosis in human U87 cells assessed as change in ITPR1 gene expression at cytotoxic IC50 measured after 48 hrs […] relative to control; type: functional, U-87MG ATCC; summary of the method: as §2
U-87 MG [8] = experiment: Induction of apoptosis in human U87 cells assessed as change in PMAIP1 gene expression at cytotoxic IC50 measured after 48 hrs […] relative to control; type: functional, U-87MG ATCC; summary of the method: as §2
U-87 MG [9] = experiment: Induction of apoptosis in human U87 cells assessed as decrease in caspase-3/7 activation at cytotoxic IC50 measured after 5 hrs by caspase-glo 3/7 luminescence assay relative to control; type: functional, U-87MG ATCC; parameters: scale not given: the % may be the effect or the level left
Summary of the method: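 Cells grown overnight in 96-well format, then given IC50 for 5 hrs at 37°C, 5% CO2, with negative, positive and blank (medium+DMSO+dye) wells. Equilibrated 30 min at room temperature, Caspase-Glo 3/7 reagent added 1:1 in the dark, luminescence read at 1 hr. Fold change = (test−blank)/(control−blank). Triplicate measurements, at least two independent experiments.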

[10] = Inhibition of RTK/PI3K/AKT/mTOR signaling in human U87 cells assessed as down regulation of TEX14 gene expression at cytotoxic IC50 measured after 48 hrs relative to control; type: cell-based; settings: U-87MG ATCC
Summary of the method: (§3)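 Cells were exposed for 48hrs at 37°C in humidified 5% CO₂ to the compound at its previously determined IC₅₀, with Cisplatin at its IC₅₀ and an untreated negative control alongside. Each condition was run in triplicate. RNA was isolated from all samples by the same protocol. Genes were called differentially expressed by DESeq2 at q-value < 0.05 and fold change > 1.5.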

[11] = Inhibition of RTK/PI3K/AKT/mTOR signaling in human U87 cells assessed as down regulation of TAF13 gene expression at cytotoxic IC50 measured after 48 hrs relative to control; type: cell-based; settings: U-87MG ATCC; summary of the method: as §3
[12] = Inhibition of RTK/PI3K/AKT/mTOR signaling in human U87 cells assessed as down regulation of DAGLB gene expression at cytotoxic IC50 measured after 48 hrs relative to control; type: cell-based; settings: U-87MG ATCC; summary of the method: as §2
[13] = Inhibition of RTK/PI3K/AKT/mTOR signaling in human U87 cells assessed as down regulation of ABCB8 gene expression at cytotoxic IC50 measured after 48 hrs relative to control; type: cell-based; settings: U-87MG ATCC; summary of the method: as §2
[14] = Inhibition of RTK/PI3K/AKT/mTOR signaling in human U87 cells assessed as down regulation of ZYG11B gene expression at cytotoxic IC50 measured after 48 hrs relative to control; type: cell-based; settings: U-87MG ATCC; summary of the method: as §3
[15] = Inhibition of RTK/PI3K/AKT/mTOR signaling in human U87 cells assessed as down regulation of SAFB2 gene expression at cytotoxic IC50 measured after 48 hrs relative to control; type: cell-based; settings: U-87MG ATCC; summary of the method: as §3
[16] = Inhibition of RTK/PI3K/AKT/mTOR signaling in human U87 cells assessed as down regulation of FLII gene expression at cytotoxic IC50 measured after 48 hrs relative to control; type: cell-based; settings: U-87MG ATCC; summary of the method: as §2
[17] = Inhibition of RTK/PI3K/AKT/mTOR signaling in human U87 cells assessed as down regulation of CDK5RAP2 gene expression at cytotoxic IC50 measured after 48 hrs relative to control; type: cell-based; settings: U-87MG ATCC; summary of the method: as §2
[18] = Inhibition of RTK/PI3K/AKT/mTOR signaling in human U87 cells assessed as down regulation of ERCC3 gene expression at cytotoxic IC50 measured after 48 hrs relative to control; type: cell-based; settings: U-87MG ATCC; summary of the method: as §2
[19] = Inhibition of RTK/PI3K/AKT/mTOR signaling in human U87 cells assessed as up regulation of PLD6 gene expression at cytotoxic IC50 measured after 48 hrs relative to control; type: cell-based; settings: U-87MG ATCC; summary of the method: as §3
[20] = Inhibition of RTK/PI3K/AKT/mTOR signaling in human U87 cells assessed as up regulation of T-cell leukemia translocation altered gene expression at cytotoxic IC50 measured after 48 hrs relative to control; type: cell-based
[21] = Inhibition of RTK/PI3K/AKT/mTOR signaling in human U87 cells assessed as up regulation of solute carrier family 11 member 2 gene expression at cytotoxic IC50 measured after 48 hrs relative to control; type: cell-based; settings: U-87MG ATCC
[22] = Inhibition of RTK/PI3K/AKT/mTOR signaling in human U87 cells assessed as up regulation of isoleucyl-tRNA synthetase gene expression at cytotoxic IC50 measured after 48 hrs relative to control; type: cell-based; settings: U-87MG ATCC
[23] = Inhibition of RTK/PI3K/AKT/mTOR signaling in human U87 cells assessed as up regulation of platelet derived growth factor C gene expression at cytotoxic IC50 measured after 48 hrs relative to control; type: cell-based
[24] = Inhibition of RTK/PI3K/AKT/mTOR signaling in human U87 cells assessed as up regulation of mesencephalic astrocyte derived neurotrophic factor gene expression at cytotoxic IC50 measured after 48 hrs relative to control; type: cell-based
[25] = Inhibition of RTK/PI3K/AKT/mTOR signaling in human U87 cells assessed as up regulation of AHNAK2 gene expression at cytotoxic IC50 measured after 48 hrs relative to control; type: cell-based; settings: U-87MG ATCC; summary of the method: as §3

In the case of CC(=O)C(=NNc1ccccc1C#N)C(C)=O, the Activity (U-87 MG [1]) was “Active”, the Activity (U-87 MG [2]) was “Tde” and the “fold change (FC)” value (U-87 MG [3]) was 1.296. For the same compound, the “fold change (FC)” value (U-87 MG [4]) was 1.668, the “fold change (FC)” value (U-87 MG [5]) was 1.949 and the log2FC (U-87 MG [6]) was 2.512. The log2FC (U-87 MG [7]) was -3.437, the log2FC (U-87 MG [8]) was 1.102 and the Activity (U-87 MG [9]) was 60.2%. The log2FC [10] was -3.88, the log2FC [11] was -1.05 and the log2FC [12] was -0.876. The log2FC [13] was -0.871, the log2FC [14] was -0.823 and the log2FC [15] was -0.69. For the same compound, the log2FC [16] was -0.583, the log2FC [17] was -0.519 and the log2FC [18] was -0.491. The log2FC [19] was 1.77, the log2FC [20] was 1.25 and the log2FC [21] was 1.18. The log2FC [22] was 1.04, the log2FC [23] was 0.883 and the log2FC [24] was 0.684. For the same compound, the log2FC [25] was 0.621.
